5 compounds from ChEMBL document CHEMBL1130160 (J Med Chem, 1997) can be followed below.

In one assay the test system is Rattus norvegicus. The assay is described as follows: Minimum effective dose at which significant increase in uterine weight/body weight in rat was determined (in vivo); expressed as % increase relative to ovariectomized (OVX) controls. It is filed as functional.
Settings: not given
Put shortly: (§1)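 In 75-day OVX Sprague–Dawley rats dosed orally for 4 days, beginning 2 weeks post-ovariectomy with 5–6 rats per group, whole uteri were weighed the morning after fasting. MED is the lowest dose giving a significant (p≤0.05) rise in uterine weight/body weight, expressed as % increase over OVX controls ±SE.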
Compound `O=C(c1ccc(OCCN2CCCCC2)cc1)c1c(-c2ccc(O)cc2)sc2cc(O)ccc12` [RALOXIFENE] gave an Increase of 23.5%.

The compound `Cc1cc(-c2sc3cc(O)ccc3c2C(=O)c2ccc(OCCN3CCCCC3)cc2)cc(C)c1O` returned an Increase of 33.8%.

As to `COC(=O)c1ccc2c(C(=O)c3ccc(OCCN4CCCCC4)cc3)c(-c3ccc(O)cc3)sc2c1.Cl`, the Increase came out at 37.5%.

The compound `O=C(c1ccc(OCCN2CCCCC2)cc1)c1c2ccc(O)cc2sc1[C@H]1CC[C@H](O)CC1` displayed an Increase of 46.7%.

As for `O=C(c1ccc(OCCN2CCCCC2)cc1)c1c(-c2ccc(O)c(F)c2)sc2cc(O)ccc12`, the Increase came out at 34.3%.

The next assay deals with Rattus norvegicus. The assay is described as follows: Percent protection of bone mineral density in the distal femur of OVX rat at a dose of 0.1 mg/kg/day. The assay is classed as functional.
Settings: not given
In a few lines: (§2)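 OVX Sprague–Dawley rats (6-month old, or 75-day old in one case) were dosed orally each day for 35 days, starting 4 days after ovariectomy. Digitized X-rays of the right distal femoral metaphysis gave BMD. % protection = (test − OVX)/(sham − OVX) × 100, reported ±SE.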
As for `O=C(c1ccc(OCCN2CCCCC2)cc1)c1c(-c2ccc(O)cc2)sc2cc(O)ccc12` [RALOXIFENE], the Protection was 50%.

With `COC(=O)c1ccc2c(C(=O)c3ccc(OCCN4CCCCC4)cc3)c(-c3ccc(O)cc3)sc2c1.Cl`, the Protection is on record as -10%.

Take `O=C(c1ccc(OCCN2CCCCC2)cc1)c1c2ccc(O)cc2sc1[C@H]1CC[C@H](O)CC1`: the Protection stood at 17%.

Turning to `O=C(c1ccc(OCCN2CCCCC2)cc1)c1c(-c2ccc(O)c(F)c2)sc2cc(O)ccc12`, the Protection is 34.1%.

Another assay deals with Estrogen receptor (Homo sapiens, UniProt Q92731+P03372). Particulars: mcf7.
The IC50 is the concentration that gives 50% inhibition. Compound `Cc1cc(-c2sc3cc(O)ccc3c2C(=O)c2ccc(OCCN3CCCCC3)cc2)cc(C)c1O` showed an IC50 of 100 nM.

Turning to `O=C(c1ccc(OCCN2CCCCC2)cc1)c1c(-c2ccc(O)c(F)c2)sc2cc(O)ccc12`, the IC50 was found to be 0.3 nM.

The test system of another assay is Rattus norvegicus. The assay is described as follows: Percent protection of bone mineral density in the distal femur of OVX rat at a dose of 0.01 mg/kg/day.
Settings: not given
The assay is classed as functional. In a few lines: as §2
On to `O=C(c1ccc(OCCN2CCCCC2)cc1)c1c(-c2ccc(O)cc2)sc2cc(O)ccc12` [RALOXIFENE], for which the Protection is reported as 9.6%.

For `O=C(c1ccc(OCCN2CCCCC2)cc1)c1c(-c2ccc(O)c(F)c2)sc2cc(O)ccc12`, the Protection is recorded as 34.5%.

A further assay has as its system Rattus norvegicus. The assay is described as follows: Minimum effective dose at which significant increase in uterine eosinophil peroxidase (EPO) activity in rat was determined (in vivo). It is filed as functional. As to conditions: read-out: MED.
For `O=C(c1ccc(OCCN2CCCCC2)cc1)c1c(-c2ccc(O)cc2)sc2cc(O)ccc12` [RALOXIFENE], the minimal effective dose is above 10 mg/kg.

As for `Cc1cc(-c2sc3cc(O)ccc3c2C(=O)c2ccc(OCCN3CCCCC3)cc2)cc(C)c1O`, the minimal effective dose came out at 1 mg/kg.

Take `COC(=O)c1ccc2c(C(=O)c3ccc(OCCN4CCCCC4)cc3)c(-c3ccc(O)cc3)sc2c1.Cl`: the minimal effective dose is above 10 mg/kg.

`O=C(c1ccc(OCCN2CCCCC2)cc1)c1c2ccc(O)cc2sc1[C@H]1CC[C@H](O)CC1`: the minimal effective dose is above 10 mg/kg.

As to `O=C(c1ccc(OCCN2CCCCC2)cc1)c1c(-c2ccc(O)c(F)c2)sc2cc(O)ccc12`, the minimal effective dose was above 10 mg/kg.

A further assay has as its system Rattus norvegicus. As to the kind of experiment: Percent decrease in serum cholesterol relative to OVX control at 0.1 mg/kg in rats. The assay is classed as functional.
Settings: not given
Put shortly:
(§3)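 OVX Sprague–Dawley rats (75 days old), 5–6 per group, dosed once daily by oral gavage for 4 consecutive days, starting 14 days after ovariectomy. Vehicle was 20% β-hydroxycyclodextrin at 1 mL/kg, or 1.5% carboxymethylcellulose in some cases. Rats were fasted after the last dose and bled by cardiac puncture next morning.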
Compound `O=C(c1ccc(OCCN2CCCCC2)cc1)c1c2ccc(O)cc2sc1[C@H]1CC[C@H](O)CC1` showed a Decrease of 48.7%.

For the next assay, the system named is Rattus norvegicus. The assay is described as follows: Dose required to reduce serum cholesterol by 50% relative to OVX controls was determined (in vivo). The assay is classed as functional.
Settings: not given
In a few lines: as §3
A word on the ED50: it is the midpoint of the dose-response relation. Compound `O=C(c1ccc(OCCN2CCCCC2)cc1)c1c(-c2ccc(O)cc2)sc2cc(O)ccc12` [RALOXIFENE] registered an ED50 of 0.2 mg/kg.

`Cc1cc(-c2sc3cc(O)ccc3c2C(=O)c2ccc(OCCN3CCCCC3)cc2)cc(C)c1O` yielded an ED50 of 1.8 mg/kg.

On to `COC(=O)c1ccc2c(C(=O)c3ccc(OCCN4CCCCC4)cc3)c(-c3ccc(O)cc3)sc2c1.Cl`, for which the ED50 was determined as 2.8 mg/kg.

`O=C(c1ccc(OCCN2CCCCC2)cc1)c1c2ccc(O)cc2sc1[C@H]1CC[C@H](O)CC1` registered an ED50 of 1 mg/kg.

For the compound `O=C(c1ccc(OCCN2CCCCC2)cc1)c1c(-c2ccc(O)c(F)c2)sc2cc(O)ccc12`, the 50% effective dose (ED50) stood at 0.4 mg/kg.

The subject of a further assay is Rattus norvegicus. The assay is described as follows: Percent decrease in serum cholesterol relative to OVX control at 10 mg/kg in rat was determined (in vivo). The assay is classed as functional.
Settings: not given
Put shortly: as §3
Consider `O=C(c1ccc(OCCN2CCCCC2)cc1)c1c(-c2ccc(O)cc2)sc2cc(O)ccc12` [RALOXIFENE], for which the Decrease is 74%.

`Cc1cc(-c2sc3cc(O)ccc3c2C(=O)c2ccc(OCCN3CCCCC3)cc2)cc(C)c1O` gave a Decrease of 69.1%.

As to `COC(=O)c1ccc2c(C(=O)c3ccc(OCCN4CCCCC4)cc3)c(-c3ccc(O)cc3)sc2c1.Cl`, the Decrease came to 61%.

As to `O=C(c1ccc(OCCN2CCCCC2)cc1)c1c2ccc(O)cc2sc1[C@H]1CC[C@H](O)CC1`, the Decrease was 60.4%.

On to `O=C(c1ccc(OCCN2CCCCC2)cc1)c1c(-c2ccc(O)c(F)c2)sc2cc(O)ccc12`, for which the Decrease was determined as 55.3%.

The next assay has as its system Rattus norvegicus. As to the kind of experiment: Percent protection of bone mineral density in the distal femur of OVX rat at a dose of 1 mg/kg/day. The assay is classed as functional.
Settings: not given
Put shortly:
as §2
Consider `O=C(c1ccc(OCCN2CCCCC2)cc1)c1c(-c2ccc(O)cc2)sc2cc(O)ccc12` [RALOXIFENE], for which the Protection is recorded as 57.7%.

With `COC(=O)c1ccc2c(C(=O)c3ccc(OCCN4CCCCC4)cc3)c(-c3ccc(O)cc3)sc2c1.Cl`, the Protection was 17%.

As for `O=C(c1ccc(OCCN2CCCCC2)cc1)c1c2ccc(O)cc2sc1[C@H]1CC[C@H](O)CC1`, the Protection amounted to 61.3%.

In the case of `O=C(c1ccc(OCCN2CCCCC2)cc1)c1c(-c2ccc(O)c(F)c2)sc2cc(O)ccc12`, the Protection turned out to be 68%.

In another assay the test system is Rattus norvegicus. The assay is described as follows: Percent decrease in serum cholesterol relative to OVX control at 0.1 mg/kg in rat was determined (in vivo). The assay is classed as functional.
Settings: not given
Put shortly: as §3
In turn, `O=C(c1ccc(OCCN2CCCCC2)cc1)c1c(-c2ccc(O)cc2)sc2cc(O)ccc12` [RALOXIFENE] gave a Decrease of 44.9%.

`Cc1cc(-c2sc3cc(O)ccc3c2C(=O)c2ccc(OCCN3CCCCC3)cc2)cc(C)c1O` returned a Decrease of 23.1%.

In turn, `COC(=O)c1ccc2c(C(=O)c3ccc(OCCN4CCCCC4)cc3)c(-c3ccc(O)cc3)sc2c1.Cl` came in with a Decrease of 13.8%.

Turning to `O=C(c1ccc(OCCN2CCCCC2)cc1)c1c(-c2ccc(O)c(F)c2)sc2cc(O)ccc12`, the Decrease is 45.9%.

The subject of a further assay is Rattus norvegicus. As to the kind of experiment: Percent protection of bone mineral density in the distal femur of OVX rat at a dose of 10 mg/kg/day.
Settings: not given
It is filed as functional. Put shortly:
as §2
Take `O=C(c1ccc(OCCN2CCCCC2)cc1)c1c(-c2ccc(O)cc2)sc2cc(O)ccc12` [RALOXIFENE]: the Protection is recorded as 53.8%.

Take `COC(=O)c1ccc2c(C(=O)c3ccc(OCCN4CCCCC4)cc3)c(-c3ccc(O)cc3)sc2c1.Cl`: the Protection amounted to 43.9%.

As to `O=C(c1ccc(OCCN2CCCCC2)cc1)c1c2ccc(O)cc2sc1[C@H]1CC[C@H](O)CC1`, the Protection was found to be 67.4%.

On to `O=C(c1ccc(OCCN2CCCCC2)cc1)c1c(-c2ccc(O)c(F)c2)sc2cc(O)ccc12`, for which the Protection came to 69.8%.

The test system of the next assay is Rattus norvegicus. As to the kind of experiment: Percent decrease in serum cholesterol relative to OVX control at 1 mg/kg in rat.
Settings: not given
The assay is classed as functional. Put shortly:
as §3
`O=C(c1ccc(OCCN2CCCCC2)cc1)c1c(-c2ccc(O)cc2)sc2cc(O)ccc12` [RALOXIFENE] gave a Decrease of 66.7%.

`Cc1cc(-c2sc3cc(O)ccc3c2C(=O)c2ccc(OCCN3CCCCC3)cc2)cc(C)c1O` had a Decrease of 40.2%.

Turning to `COC(=O)c1ccc2c(C(=O)c3ccc(OCCN4CCCCC4)cc3)c(-c3ccc(O)cc3)sc2c1.Cl`, the Decrease was 42.8%.

On to `O=C(c1ccc(OCCN2CCCCC2)cc1)c1c(-c2ccc(O)c(F)c2)sc2cc(O)ccc12`, for which the Decrease is 59.2%.

The subject of a further assay is Rattus norvegicus. The assay is described as follows: Percent decrease in serum cholesterol relative to OVX control at 1.0 mg/kg in rats. It is filed as functional.
Settings: not given
In a few lines: as §3
For `O=C(c1ccc(OCCN2CCCCC2)cc1)c1c2ccc(O)cc2sc1[C@H]1CC[C@H](O)CC1`, the Decrease came out at 41.1%.

For another assay, the system named is Rattus norvegicus. The assay is described as follows: Minimum effective dose at which significant increase in uterine weight/body weight in rat was determined (in vivo). The assay is classed as functional. Particulars: read-out: MED. Put shortly:
as §1
For `O=C(c1ccc(OCCN2CCCCC2)cc1)c1c(-c2ccc(O)cc2)sc2cc(O)ccc12` [RALOXIFENE], the minimal effective dose was 0.1 mg/kg.

Consider `Cc1cc(-c2sc3cc(O)ccc3c2C(=O)c2ccc(OCCN3CCCCC3)cc2)cc(C)c1O`, for which the minimal effective dose was determined as 1 mg/kg.

In the case of `COC(=O)c1ccc2c(C(=O)c3ccc(OCCN4CCCCC4)cc3)c(-c3ccc(O)cc3)sc2c1.Cl`, the minimal effective dose came out at 0.1 mg/kg.

Turning to `O=C(c1ccc(OCCN2CCCCC2)cc1)c1c2ccc(O)cc2sc1[C@H]1CC[C@H](O)CC1`, the minimal effective dose was 0.1 mg/kg.

With `O=C(c1ccc(OCCN2CCCCC2)cc1)c1c(-c2ccc(O)c(F)c2)sc2cc(O)ccc12`, the minimal effective dose amounted to 0.1 mg/kg.

The subject of the next assay is Rattus norvegicus. The assay is described as follows: Eosinophil peroxidase activity expressed as Vmax was determined in rat (in vivo) Eosinophil peroxidase activity expressed as Vmax was determined in rat (in vivo). It is filed as functional.
Settings: not given
More on the design: unit not given here.
As for `Cc1cc(-c2sc3cc(O)ccc3c2C(=O)c2ccc(OCCN3CCCCC3)cc2)cc(C)c1O`, the Eosinophil peroxidase activity (Vmax) stood at 40.8.
